According to paper PMC3738169 (Journal of medicinal chemistry, 2012):
Each block holds one compound with its values, some of them ahead of it.

Experiments:
[1] = system: p-Akt T308 (PI3K/Akt pathway) in prostate cancer C4-2 cells; test: p-Akt T308 Western blot in C4-2 cells; format: cell-based
Summary of the method: (§1)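 BT-549 cells (RPMI 1640, 10% FBS, 0.023 U/mL insulin) and C4-2 cells (RPMI 1640, 10% FBS) were seeded at 4×105 per 6 cm dish, grown 48 h to about 80% confluence, then moved to serum-free medium. Dosing was a 30 min concentration series with DMSO control, or a 3 h series or 30 min–6 h time course with PBS control. Lysates went to 12% SDS-PAGE and were probed for p-Akt T308, Akt and β-actin, with infrared detection and densitometry.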

[2] = system: p-Akt T308 (PI3K/Akt pathway) in breast cancer BT-549 cells; test: p-Akt T308 Western blot in BT-549 cells; format: cell-based
Summary of the method: as §1

[3] = system: C4-2LucBAD cells; details: C42LucBAD cells that ectopically express BAD; cited from earlier work
[4] = Water solubility; details: qualitative statement
[5] = system: p-Akt T308 in prostate cancer LNCaP cells; test: p-Akt T308 Western blot in LNCaP cells; format: cell-based; details: LNCaP cells incubated with 11, 3 h, dose-response, control PBS
Summary of the method: (§2)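 Cells were seeded at 4×105 per 6 cm dish, grown 48 h to about 80% confluence, then exposed to test compound for 3 h with PBS as control. C4-2LucBAD cells were in RPMI 1640, serum-free for 18 h beforehand. LNCaP cells were in T-Medium with 2.5% FBS. U-87 MG cells were in DMEM, serum-free. HEPES pH 7.4 lysates with protease and phosphatase inhibitors were blotted for p-Akt T308, Akt and β-actin.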

[6] = system: p-Akt T308 in glioblastoma-astrocytoma U-87 MG cells; test: p-Akt T308 Western blot in U-87 MG cells; format: cell-based; details: U-87 MG cells (no PSA) incubated with 11, 3 h, control PBS
Summary of the method: as §2

[7] = system: p-Akt T308 in C4-2LucBAD cells; test: p-Akt T308 Western blot in C4-2LucBAD cells; format: cell-based; details: 3 h, dose-response, control PBS
Summary of the method: as §2

[8] = system: C4-2LucBAD cells; test: Caspase 3 assay in C4-2LucBAD cells; format: cell-based
[9] = system: p-Akt T308 in breast cancer BT-549 cells; test: C4-2 conditioned medium assay; format: cell-based; details: 11 incubated in media conditioned by BT-549 cells
Summary of the method: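 Test compound held 6 h at 37 °C (5% CO2, humidified) in serum-free medium on producer cells; this line's arm used BT-549-conditioned medium. Medium then transferred to BT-549 cells for 3 h. Cells seeded 4×10^5 per 6 cm dish, grown 48 h to ~80% confluence; BT-549 medium carried 0.023 U/mL insulin. Phospho-Akt T308 read by Western blot of clarified lysates; n=3.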

[10] = system: purified active human PSA; p-Akt T308 in BT-549 cells; test: Cleavage of compound 11 with purified PSA, then p-Akt T308 in BT-549 cells; format: cell-based; details: 11 without PSA, added to BT-549 cells for 30 min
Summary of the method: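 Test compound was pre-incubated 6 h at 37 °C in 50 mM Tris-HCl, 0.1 M NaCl, pH 7.8 with increasing concentrations of enzymatically active PSA purified from human semen. It was then applied for 30 min to serum-starved BT-549 cells, maintained in RPMI 1640 with 10% FBS and 0.023 U/mL insulin. p-Akt T308 was read by Western blot against a PBS control, in three independent experiments.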

Compound: CC(C)CC(N)C(=O)OCc1ccc(-c2cccc3c(=O)cc(N4CCOCC4)oc23)cc1 (stereo not shown) [Compound 10, 4-(2-morpholino-4-oxo-4H-chromen-8-yl) benzyl-2-amino-4-methylpentanoate]
PI3 kinase inhibitory potency relative to LY294002 ([1]; C4-2 and BT-549 cells, p-Akt T308 read-out, 30 min): comparable to LY294002
concentration that completely inhibited Akt phosphorylation ([1]; C4-2 cells, 30 min, dose-response analysis): 30 µM
concentration that completely inhibited Akt phosphorylation ([2]; BT-549 cells, 30 min, dose-response analysis): 30 µM

water solubility [4]: poor water solubility
Compound: O=c1cc(N2CCOCC2)oc2c(-c3ccccc3)cccc12 [LY294002]
induction of apoptosis [3]: induces apoptosis

Compound: Mu-LEHSSKLQL-8-(4-(Hydroxymethyl)phenyl)-2-morpholino-4H-chromen-4-one [Compound 11]
p-Akt T308 levels ([1]; C4-2 cells incubated with 11, 3 h, dose-response, control PBS): dose-dependent reduction
p-Akt T308 levels, time course ([1]; C4-2 cells treated with 11 from 30 min to 6 h, vs control, Western blot, three independent experiments): time-dependent reduction
p-Akt T308 levels ([2]; BT-549 cells (no PSA) incubated with 11, 3 h, control PBS): No significant reduction
p-Akt T308 levels, time course ([2]; BT-549 cells treated with 11 from 30 min to 6 h, Western blot, three independent experiments): no significant differences
p-Akt T308 levels [5]: dose-dependent reduction
p-Akt T308 levels [6]: No significant reduction
p-Akt T308 levels [7]: dose-dependent reduction
Caspase 3 activity compared with active inhibitor ([8]; 6 h): Somewhat lower levels
Caspase 3 activity (apoptosis) ([8]; 6 h after administration, fluorogenic substrate Ac-DEVD-7-amido-4-trifluoromethylcoumarin, n=2, vs DMSO control): increased
p-Akt T308 levels in BT-549 cells after 11 incubated in BT-549 conditioned media [9]: had no effects
p-Akt T308 levels in BT-549 cells, 11 without enzymatically active PSA [10]: had no effect
